# Experimental data taken from ChEMBL document CHEMBL1649165, “Activity profile in vitro of micafungin against Spanish clinical isolates of common and emerging species of yeasts and molds” (2009).
# Assays:
# Type in all cases: functional
# Candida parapsilosis = experiment: Antimicrobial activity against Candida parapsilosis by broth microdilution method; settings: Lodderomyces parapsilosis
# How it was run: (§1)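 Clinical isolates from human patients, tested by broth microdilution using the AFST-EUCAST reference procedure for fermentative yeasts. The MIC was read per that reference method.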
# Pichia kudriavzevii = experiment: Antimicrobial activity against Candida krusei by broth microdilution method; how it was run: as §1
# [1] = system: Meyerozyma guilliermondii; experiment: Antimicrobial activity against Candida guilliermondii by broth microdilution method; how it was run: as §1
# Clavispora lusitaniae = experiment: Antimicrobial activity against Candida lusitaniae by broth microdilution method; how it was run: as §1
# Diutina rugosa = experiment: Antimicrobial activity against Candida rugosa by broth microdilution method; how it was run: as §1
# Debaryomyces hansenii = experiment: Antimicrobial activity against Candida famata by broth microdilution method; how it was run: as §1
# Torulaspora delbrueckii = experiment: Antimicrobial activity against Candida coliculosa by broth microdilution method; how it was run: as §1
# [Candida] inconspicua = Antimicrobial activity against Candida inconspicua by broth microdilution method; settings: Pichia inconspicua; how it was run: as §1
# Candida orthopsilosis = experiment: Antimicrobial activity against Candida orthopsilosis by broth microdilution method; settings: Lodderomyces orthopsilosis; how it was run: as §1
# [2] = system: Kazachstania pintolopesii; experiment: Antimicrobial activity against Candida pintolopesii by broth microdilution method; settings: Arxiozyma pintolopesii; how it was run: as §1
# Magnusiomyces capitatus = experiment: Antimicrobial activity against Dipodascus capitatus by broth microdilution method
# Geotrichum candidum = experiment: Antimicrobial activity against Galactomyces geotrichum by broth microdilution method
# [3] = system: Cryptococcus deneoformans; experiment: Antimicrobial activity against Cryptococcus neoformans var. neoformans by broth microdilution method
# How it was run: (§2)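 Clinical isolates of nonfermentative yeasts, tested by broth microdilution following EUCAST recommendations. The only change from that method was a minor modification to improve growth.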
# Trichosporon asahii = experiment: Antimicrobial activity against Trichosporon asahii by broth microdilution method
# How it was run: (§3)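 Nonfermentative yeast clinical isolates (Rhodotorula, Trichosporon) tested by broth microdilution. The EUCAST yeast recommendations were followed strictly, with one minor modification to improve growth. MIC was read as the endpoint.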
# Trichosporon inkin = experiment: Antimicrobial activity against Trichosporon inkin by broth microdilution method; how it was run: as §3
# Trichosporon ovoides = experiment: Antimicrobial activity against Trichosporon ovoides by broth microdilution method; how it was run: as §3
# Trichosporon jirovecii = experiment: Antimicrobial activity against Trichosporon jirovecii by broth microdilution method; settings: Cutaneotrichosporon jirovecii; how it was run: as §3
# Naganishia albida = experiment: Antimicrobial activity against Cryptococcus albidus by broth microdilution method; how it was run: as §2
# Ustilago = experiment: Antimicrobial activity against Ustilago spp by broth microdilution method
# Papiliotrema laurentii = experiment: Antimicrobial activity against Cryptococcus laurentii by broth microdilution method; how it was run: as §2
# Aspergillus fumigatus = experiment: Antimicrobial activity against Aspergillus fumigatus by broth microdilution method
# How it was run: (§4)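 Clinical mould isolates, tested by broth microdilution using the AFST-EUCAST reference method for filamentous fungi. For echinocandins, the endpoint was the minimum effective concentration: the lowest drug concentration giving aberrant hyphal growth, read with an inverted microscope.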
# Aspergillus ustus = experiment: Antimicrobial activity against Aspergillus ustus by broth microdilution method; how it was run: as §4
# Aspergillus sclerotiorum = experiment: Antimicrobial activity against Aspergillus sclerotiorum by broth microdilution method; how it was run: as §4
# Aspergillus = experiment: Antimicrobial activity against Aspergillus spp. by broth microdilution method; how it was run: as §4
# Fusarium solani = experiment: Antimicrobial activity against Fusarium solani by broth microdilution method
# How it was run: (§5)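 Filamentous fungus clinical isolates tested by the AFST-EUCAST reference broth microdilution method for moulds. For echinocandins, the endpoint was the minimum effective concentration: the lowest drug concentration giving aberrant hyphal growth, read with an inverted microscope.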
# Paecilomyces variotii = experiment: Antimicrobial activity against Paecilomyces variotii by broth microdilution method; how it was run: as §5
# Acremonium sp. = experiment: Antimicrobial activity against Acremonium sp.by broth microdilution method; how it was run: as §4
# [4] = Antimicrobial activity against Hormographiella aspergillata by broth microdilution method; settings: Coprinopsis cinerea; how it was run: as §5
# Fusarium equiseti = experiment: Antimicrobial activity against Fusarium equiseti by broth microdilution method; how it was run: as §4
# Fusarium reticulatum = experiment: Antimicrobial activity against Fusarium reticulatum by broth microdilution method; how it was run: as §5
# Coprinellus domesticus = experiment: Antimicrobial activity against Hormographiella verticillata by broth microdilution method; how it was run: as §5
# Neurospora sitophila = experiment: Antimicrobial activity against Chrysonilia sitophila by broth microdilution method; how it was run: as §4
# Lomentospora prolificans = experiment: Antimicrobial activity against Scedosporium prolificans by broth microdilution method; how it was run: as §5
# Cladosporium = experiment: Antimicrobial activity against Cladosporium spp. by broth microdilution method; how it was run: as §4
# [5] = system: Cladophialophora bantiana; experiment: Antimicrobial activity against Cladophialophora bantiana by broth microdilution method; how it was run: as §4
# Scytalidium hyalinum = experiment: Antimicrobial activity against Scytalidium hyalinum by broth microdilution method; settings: Neoscytalidium hyalinum; how it was run: as §5
# Lichtheimia corymbifera = experiment: Antimicrobial activity against Mycocladus corymbiferus by broth microdilution method; how it was run: as §5
# Rhizopus arrhizus = experiment: Antimicrobial activity against Rhizopus oryzae by broth microdilution method; how it was run: as §5
# [6] = system: Cunninghamella bertholletiae; experiment: Antimicrobial activity against Cunninghamella bertholletiae by broth microdilution method; how it was run: as §4
# Exophiala jeanselmei = experiment: Antimicrobial activity against Exophiala jeanselmei by broth microdilution method
compound,measurement,setting,value
C[C@@H](c1ncncc1F)[C@](O)(Cn1cncn1)c1ccc(F)cc1F [VORICONAZOLE],MIC50,Candida parapsilosis,0.02 µg/mL
same,MIC90,Candida parapsilosis,0.02 µg/mL
same,MIC50,Pichia kudriavzevii,0.25 µg/mL
same,MIC90,Pichia kudriavzevii,0.5 µg/mL
same,MIC50,[1],0.12 µg/mL
same,MIC90,[1],> 8 µg/mL
same,MIC50,Clavispora lusitaniae,0.02 µg/mL
same,MIC90,Clavispora lusitaniae,0.02 µg/mL
same,MIC50,Diutina rugosa,0.12 µg/mL
same,MIC90,Diutina rugosa,> 8 µg/mL
same,MIC50,Debaryomyces hansenii,0.12 µg/mL
same,MIC90,Debaryomyces hansenii,> 8 µg/mL
same,MIC50,Torulaspora delbrueckii,0.12 µg/mL
same,MIC90,Torulaspora delbrueckii,> 8 µg/mL
same,MIC50,[Candida] inconspicua,0.12 µg/mL
same,MIC90,[Candida] inconspicua,> 8 µg/mL
same,MIC50,Candida orthopsilosis,0.12 µg/mL
same,MIC90,Candida orthopsilosis,> 8 µg/mL
same,MIC50,[2],0.12 µg/mL
same,MIC90,[2],> 8 µg/mL
same,MIC50,Magnusiomyces capitatus,0.5 µg/mL
same,MIC90,Magnusiomyces capitatus,1 µg/mL
same,MIC50,Geotrichum candidum,0.5 µg/mL
same,MIC90,Geotrichum candidum,1 µg/mL
same,MIC50,[3],0.12 µg/mL
same,MIC90,[3],0.5 µg/mL
same,MIC50,Trichosporon asahii,0.25 µg/mL
same,MIC90,Trichosporon asahii,> 8 µg/mL
same,MIC50,Trichosporon inkin,0.06 µg/mL
same,MIC90,Trichosporon inkin,0.12 µg/mL
same,MIC50,Trichosporon ovoides,0.5 µg/mL
same,MIC90,Trichosporon ovoides,> 8 µg/mL
same,MIC50,Trichosporon jirovecii,0.5 µg/mL
same,MIC90,Trichosporon jirovecii,> 8 µg/mL
same,MIC50,Naganishia albida,0.5 µg/mL
same,MIC90,Naganishia albida,> 8 µg/mL
same,MIC50,Ustilago,0.5 µg/mL
same,MIC90,Ustilago,> 8 µg/mL
same,MIC50,Papiliotrema laurentii,0.5 µg/mL
same,MIC90,Papiliotrema laurentii,> 8 µg/mL
same,MIC50,Aspergillus fumigatus,0.5 µg/mL
same,MIC90,Aspergillus fumigatus,1 µg/mL
same,MIC50,Aspergillus ustus,0.25 µg/mL
same,MIC90,Aspergillus ustus,> 8 µg/mL
same,MIC50,Aspergillus sclerotiorum,0.25 µg/mL
same,MIC90,Aspergillus sclerotiorum,> 8 µg/mL
same,MIC50,Aspergillus,0.25 µg/mL
same,MIC90,Aspergillus,> 8 µg/mL
same,MIC50,Fusarium solani,> 8 µg/mL
same,MIC90,Fusarium solani,4 µg/mL
same,MIC50,Paecilomyces variotii,1 µg/mL
same,MIC90,Paecilomyces variotii,> 8 µg/mL
same,MIC50,Acremonium sp.,4 µg/mL
same,MIC90,Acremonium sp.,> 8 µg/mL
same,MIC50,[4],4 µg/mL
same,MIC90,[4],> 8 µg/mL
same,MIC50,Fusarium equiseti,4 µg/mL
same,MIC90,Fusarium equiseti,> 8 µg/mL
same,MIC50,Fusarium reticulatum,4 µg/mL
same,MIC90,Fusarium reticulatum,> 8 µg/mL
same,MIC50,Coprinellus domesticus,4 µg/mL
same,MIC90,Coprinellus domesticus,> 8 µg/mL
same,MIC50,Neurospora sitophila,4 µg/mL
same,MIC90,Neurospora sitophila,> 8 µg/mL
same,MIC50,Lomentospora prolificans,> 8 µg/mL
same,MIC90,Lomentospora prolificans,> 8 µg/mL
same,MIC50,Cladosporium,0.06 µg/mL
same,MIC90,Cladosporium,> 8 µg/mL
same,MIC50,[5],0.06 µg/mL
same,MIC90,[5],> 8 µg/mL
same,MIC50,Scytalidium hyalinum,0.06 µg/mL
same,MIC90,Scytalidium hyalinum,> 8 µg/mL
same,MIC50,Lichtheimia corymbifera,> 8 µg/mL
same,MIC90,Lichtheimia corymbifera,> 8 µg/mL
same,MIC50,Rhizopus arrhizus,> 8 µg/mL
same,MIC90,Rhizopus arrhizus,> 8 µg/mL
same,MIC50,[6],> 8 µg/mL
same,MIC90,[6],> 8 µg/mL
same,MIC50,Exophiala jeanselmei,0.06 µg/mL
same,MIC90,Exophiala jeanselmei,> 8 µg/mL
